Measurements from PMC12177174 (iScience, 2025).
Several values for one entry are separate records, joined by “and”; a condition that tells them apart may be missing. Equal values may be shown once.

Assays:
Phase 1 Part 2 = format: in vivo, homo sapiens; conditions: Part 2 MAD pooled, n=26
How it was run: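 Healthy adults got test compound (5, 15 or 20 mg) or placebo once daily on day 1 and days 3–16. The first cohort had 6 active and 2 placebo; later cohorts had 8 active and 3 placebo, each starting with a 2:1 sentinel group. Participants were discharged day 19, with follow-up 6 ± 1 and 29 ± 2 days after the last dose. Events were graded by CTCAE, with investigator-assessed relatedness. Placebo was pooled.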

[1] = Pharmacokinetics Part 1, single oral dose, plasma and urine; format: in vivo, homo sapiens
How it was run: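 Healthy adults (men and women of non-child-bearing potential) got one oral dose of test compound (7, 20 or 40 mg; 6 per cohort) or placebo. Plasma was sampled pre-dose, at 15 and 30 min, and at 1–48 h (72 h at 40 mg only). Urine was collected over 0–72 h intervals. Analysis was LC-MS/MS after protein precipitation (plasma 1.00–6000 nmol/L). t½ = ln(2)/λz. Dose proportionality was assessed graphically and by power model.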

[2] = Pharmacokinetics Part 2, once daily oral dosing, plasma and urine; format: in vivo, homo sapiens
How it was run: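 Oral test compound or placebo was given once each morning at 5, 15 or 20 mg on day 1 and days 3–16. Plasma was sampled over 48 h after the day 1 dose and after the day 16 dose, with troughs pre-dose on days 4, 5, 6, 9 and 12. Urine was collected in intervals on days 1 and 16. Quantitation was by LC-MS/MS after protein precipitation.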

CTX-1 = experiment: Serum bone turnover biomarker CTX-1; format: in vivo, homo sapiens
How it was run: (§1)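 Participants got test compound (5, 15 or 20 mg) or placebo once daily on day 1 and days 3–16. Serum was drawn at screening and pre-dose on days 1, 5, 7, 12 and 16, and on days 22 (±1) and 45 (±2), at the same time as baseline. CTX-1, P1NP and osteocalcin were measured by electrochemiluminescence immunoassay and BSAP by sandwich ELISA. Results are percent change from baseline versus pooled placebo.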

P1NP = experiment: Serum bone turnover biomarker P1NP; format: in vivo, homo sapiens; conditions: 15 mg QD for 14 days
How it was run: as §1

osteocalcin = experiment: Serum bone turnover biomarker osteocalcin; format: in vivo, homo sapiens
How it was run: as §1

BSAP = experiment: Serum bone turnover biomarker BSAP; format: in vivo, homo sapiens
How it was run: as §1

AXIN2 mRNA [3] = experiment: Target engagement: AXIN2 mRNA; format: in vivo, homo sapiens; conditions: skin
How it was run: (§2)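 Hair follicles (2 mm micropunch) and skin biopsies (4 mm) were taken from the lower back of the head on day −1 and on day 16, 8 ± 2 h after the last of 14 consecutive once-daily doses. AXIN2 mRNA was measured by qRT-PCR and normalized to the geometric mean of HPRT1, IPO8 and POLR2A. Fold change from baseline was calculated by 2^−ΔΔCt, versus 8 pooled placebo participants.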

AXIN2 mRNA [4] = experiment: Target engagement: AXIN2 mRNA; format: in vivo, homo sapiens; conditions: hair follicle
How it was run: as §2

Wnt7a = experiment: Serum high-throughput proteomics; format: in vivo, homo sapiens; conditions: study day 16, 5, 15, 20 mg
Wnt16 = experiment: Serum high-throughput proteomics; format: in vivo, homo sapiens; conditions: study day 16
[5] = Human PK, dose-to-man and exposure predictions; conditions: 15 mg once daily
lung collagen deposition = conditions: cited from earlier work
[6] = test system: alveolar epithelial type II cells; conditions: cited from earlier work
[7] = all dose levels, after 14 consecutive days of dosing

## Cc1cc(-c2nccc3c2ccn3CC(=O)Nc2ccc(-c3cnccn3)cn2)ccn1 [AZD5055]
Phase 1 Part 2
  Dizziness: 0 n (%)
  Dysgeusia: 2 n (%) and 2 (7.7) n (%)
  Epistaxis: 1 (3.8) n (%)
  Erythema: 1 (3.8) n (%)
  Eye disorders: 2 (7.7) n (%)
  Folliculitis: 1 (3.8) n (%)
  Gastrointestinal disorders: 1 (3.8) n (%)
  General disorders and administration site conditions: 11 (42.3) n (%)
  Headache: 5 (19.2) n (%)
  Infections and infestations: 2 (7.7) n (%)
  Injury, poisoning and procedural complications: 5 (19.2) n (%)
  Limb injury: 1 (3.8) n (%)
  Medical device site dermatitis: 11 (42.3) n (%)
  Nasal discomfort: 1 (3.8) n (%)
  Nausea: 0 n (%)
  Nervous system disorders: 7 (26.9) n (%)
  Participants with ≥1 TEAE: 21 (80.8%) n (%) and 21 (80.8) n (%)
  Participants with ≥1 TEAE of grade 1 severity: 16 (61.5%) n (%) and 16 (61.5) n (%)
  Participants with ≥1 TEAE of grade 2 severity: 5 (19.2%) n (%) and 5 (19.2) n (%)
  Participants with ≥1 TEAE of grade 3 severity: 0 n (%)
  Participants with ≥1 TESAE: 0 n (%)
  Photophobia: 1 (3.8) n (%)
  Post procedural erythema: 1 (3.8) n (%)
  Post procedural inflammation: 1 (3.8) n (%)
  Procedural pain: 2 (7.7) n (%)
  Respiratory, thoracic and mediastinal disorders: 2 (7.7) n (%)
  Sensation of foreign body: 1 (3.8) n (%)
  Skin abrasion: 1 (3.8) n (%)
  Skin and subcutaneous tissue disorders: 1 (3.8) n (%)
  Suture rupture: 0 n (%)
  Ventricular tachycardia: 2 (7.7) n (%)
  Vessel puncture site haematoma: 0 n (%)
  Vision blurred: 1 (3.8) n (%)
  Vomiting: 0 n (%)
  Wheezing: 0 n (%)
[1]; after a single dose, across dose cohorts
  mean terminal elimination half-life: 10 to 11 h
[1]; oral, across dose cohorts
  median time to maximum plasma concentration (tmax): 1 to 1.5 h
[1]; single doses 7-40 mg
  Dose proportionality (power-model approach): behaves dose-proportionally
[2]; after 14 consecutive days of once daily treatment, 5-20 mg
  Dose proportionality of systemic exposure: increased in a dose-proportional manner
[2]; following repeated once daily dosing
  mean terminal half-life: 12 to 17 h
[2]; in vivo
  AZD5055 dose excreted unchanged in urine: Approximately 3%
  mean renal clearance: 0.2 to 0.3 L/h
[2]; once daily dosing
  Steady state conditions in plasma reached: ≤ 5 doses
  accumulation ratio: ≤ 2
CTX-1; 15 mg QD for 14 days
  estimated increase in serum CTX-1 compared with the placebo group: 17.5%
CTX-1; 20 mg QD for 14 days
  estimated increase in serum CTX-1 compared with the placebo group: 32.8%
P1NP
  estimated decrease in serum P1NP compared with the placebo group: 56.3%
osteocalcin; 15 and 20 mg doses
  serum osteocalcin levels: reductions
osteocalcin; lower doses
  serum osteocalcin levels vs placebo: comparable to those in the placebo group
BSAP; 20 mg dose
  serum BSAP levels: reductions
BSAP; lower doses
  serum BSAP levels vs placebo: comparable to those in the placebo group
AXIN2 mRNA [3]; 15 and 20 mg cohorts
  reduction of median AXIN2 mRNA levels: 50%–60%
AXIN2 mRNA [3]; [7]
  AXIN2 mRNA expression vs placebo-treated participants: significantly reduced from baseline
AXIN2 mRNA [4]; 15 and 20 mg cohorts
  reduction of median AXIN2 mRNA levels: 50%–60%
AXIN2 mRNA [4]; [7]
  AXIN2 mRNA expression vs placebo-treated participants: significantly reduced from baseline
Wnt7a
  Serum Wnt7a levels: reduced on study day 16 for all AZD5055 dose levels evaluated
Wnt16
  Serum Wnt16 levels: reduced on study day 16 at the 15 and 20 mg AZD5055 dose levels
[5]
  predicted continuous inhibition of Porcupine across the dosing interval: > 75%
[5]; 3-fold in vitro IC50
  predicted trough AZD5055 concentration: 0.023 µmol/L
Lung collagen deposition
  collagen deposition in the lungs: reduced collagen deposition in the lungs
[6]
  differentiation of alveolar epithelial type II cells into alveolar type I cells: increasing differentiation of alveolar epithelial type II cells into alveolar type I cells
